Assays:
Assay type in all cases: cell-based
[1] = target: Lysine-specific histone demethylase 1A (Homo sapiens) (UniProt O60341); test: Induction of LSD1 degradation in human HCT-116 cells assessed as reduction in LSD1 abundance by measuring remaining activity at 0.01 uM measured after 24 hrs by Western blot analysis (reference value: 100%)
Method in brief: (§1)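 HCT116 cells seeded in six-well plates for 24 h, then exposed 24 h to compound (0.01–10 μM) or DMSO in fresh medium. Lysis in Tris-HCl/NaCl/NP-40/Triton X-100 with protease inhibitor. Bradford-normalised 30 μg protein per lane. Quantitative Western blot used specific HDAC1, HDAC2, HDAC3, LSD1 or Sin3a antibodies with IRDye secondaries. Abundance compared with DMSO, n = 2 replicates.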

[2] = target: T1, E3 ubiquitin-protein ligase Mdm2/Histone deacetylase 2 (Homo sapiens) (UniProt Q00987+Q92769); test: PROTAC activity at MDM2/HDAC2 in human HCT-116 cells assessed as decrease in HDAC2 abundance by measuring remaining activity at 0.1 uM measured after 24 hrs by Western blot analysis (reference value: 100%); method in brief: as §1
T1 sequence (Q00987 whole entry, looked up): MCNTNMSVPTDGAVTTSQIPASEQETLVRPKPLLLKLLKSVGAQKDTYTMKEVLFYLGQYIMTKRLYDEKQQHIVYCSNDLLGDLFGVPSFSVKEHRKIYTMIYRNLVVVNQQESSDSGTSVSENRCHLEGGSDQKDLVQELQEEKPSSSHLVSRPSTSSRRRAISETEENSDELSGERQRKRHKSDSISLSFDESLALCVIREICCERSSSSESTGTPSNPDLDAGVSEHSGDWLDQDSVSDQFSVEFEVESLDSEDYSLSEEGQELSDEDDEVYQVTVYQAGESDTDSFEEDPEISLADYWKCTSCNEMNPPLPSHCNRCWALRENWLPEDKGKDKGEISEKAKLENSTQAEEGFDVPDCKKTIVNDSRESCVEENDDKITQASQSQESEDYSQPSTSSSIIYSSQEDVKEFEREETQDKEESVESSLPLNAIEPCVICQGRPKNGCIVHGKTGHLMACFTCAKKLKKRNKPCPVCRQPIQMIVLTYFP
T1 sequence (Q92769 whole entry, looked up): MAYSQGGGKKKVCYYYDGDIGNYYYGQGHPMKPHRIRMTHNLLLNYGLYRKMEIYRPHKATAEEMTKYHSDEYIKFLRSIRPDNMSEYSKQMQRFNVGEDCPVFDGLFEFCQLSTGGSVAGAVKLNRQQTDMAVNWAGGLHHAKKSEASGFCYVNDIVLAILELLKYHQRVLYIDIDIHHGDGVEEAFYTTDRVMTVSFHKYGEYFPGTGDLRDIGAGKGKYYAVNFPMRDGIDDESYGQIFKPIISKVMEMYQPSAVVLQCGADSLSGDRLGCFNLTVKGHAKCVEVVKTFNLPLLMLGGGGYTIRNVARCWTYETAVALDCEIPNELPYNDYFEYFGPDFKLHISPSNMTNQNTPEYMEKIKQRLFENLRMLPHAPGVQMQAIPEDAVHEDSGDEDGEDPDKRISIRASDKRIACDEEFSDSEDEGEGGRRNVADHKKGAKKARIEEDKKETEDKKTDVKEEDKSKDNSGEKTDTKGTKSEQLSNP

[3] = target: T1, E3 ubiquitin-protein ligase Mdm2/Histone deacetylase 2 (Homo sapiens); test: PROTAC activity at MDM2/HDAC2 in human HCT-116 cells assessed as decrease in HDAC2 abundance by measuring remaining activity at 5 uM measured after 24 hrs by Western blot analysis (reference value: 100%); method in brief: as §1
[4] = target: T2, E3 ubiquitin-protein ligase Mdm2/Histone deacetylase 3 (Homo sapiens) (UniProt Q00987+O15379); test: PROTAC activity at MDM2/HDAC3 in human HCT-116 cells assessed as reduction in HDAC3 abundance by measuring remaining activity at 0.025 uM measured after 24 hrs by Western blot analysis; method in brief: as §1
T2 sequence (O15379 whole entry, looked up): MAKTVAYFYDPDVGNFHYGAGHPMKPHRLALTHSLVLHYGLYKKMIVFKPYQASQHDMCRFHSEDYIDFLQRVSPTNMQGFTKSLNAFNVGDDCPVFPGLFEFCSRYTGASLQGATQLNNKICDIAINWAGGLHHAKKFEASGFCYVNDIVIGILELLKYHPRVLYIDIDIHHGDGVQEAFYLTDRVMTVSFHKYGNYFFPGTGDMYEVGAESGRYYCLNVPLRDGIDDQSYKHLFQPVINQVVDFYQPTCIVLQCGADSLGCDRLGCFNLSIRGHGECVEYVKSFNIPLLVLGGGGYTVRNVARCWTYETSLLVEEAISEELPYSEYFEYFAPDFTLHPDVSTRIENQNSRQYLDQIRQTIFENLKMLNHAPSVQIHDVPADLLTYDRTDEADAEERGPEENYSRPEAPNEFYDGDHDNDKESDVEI
T2 sequence (Q00987 whole entry, looked up): as the sequence (Q00987 whole entry, looked up) above

[5] = target: T3, Paired amphipathic helix protein Sin3a (Homo sapiens) (UniProt Q96ST3); test: Induction of SIN3A degradation in human HCT-116 cells assessed as reduction in SIN3A abundance by measuring remaining activity at 0.1 uM measured after 24 hrs by Western blot analysis (reference value: 100%); method in brief: as §1
T3 sequence (whole entry): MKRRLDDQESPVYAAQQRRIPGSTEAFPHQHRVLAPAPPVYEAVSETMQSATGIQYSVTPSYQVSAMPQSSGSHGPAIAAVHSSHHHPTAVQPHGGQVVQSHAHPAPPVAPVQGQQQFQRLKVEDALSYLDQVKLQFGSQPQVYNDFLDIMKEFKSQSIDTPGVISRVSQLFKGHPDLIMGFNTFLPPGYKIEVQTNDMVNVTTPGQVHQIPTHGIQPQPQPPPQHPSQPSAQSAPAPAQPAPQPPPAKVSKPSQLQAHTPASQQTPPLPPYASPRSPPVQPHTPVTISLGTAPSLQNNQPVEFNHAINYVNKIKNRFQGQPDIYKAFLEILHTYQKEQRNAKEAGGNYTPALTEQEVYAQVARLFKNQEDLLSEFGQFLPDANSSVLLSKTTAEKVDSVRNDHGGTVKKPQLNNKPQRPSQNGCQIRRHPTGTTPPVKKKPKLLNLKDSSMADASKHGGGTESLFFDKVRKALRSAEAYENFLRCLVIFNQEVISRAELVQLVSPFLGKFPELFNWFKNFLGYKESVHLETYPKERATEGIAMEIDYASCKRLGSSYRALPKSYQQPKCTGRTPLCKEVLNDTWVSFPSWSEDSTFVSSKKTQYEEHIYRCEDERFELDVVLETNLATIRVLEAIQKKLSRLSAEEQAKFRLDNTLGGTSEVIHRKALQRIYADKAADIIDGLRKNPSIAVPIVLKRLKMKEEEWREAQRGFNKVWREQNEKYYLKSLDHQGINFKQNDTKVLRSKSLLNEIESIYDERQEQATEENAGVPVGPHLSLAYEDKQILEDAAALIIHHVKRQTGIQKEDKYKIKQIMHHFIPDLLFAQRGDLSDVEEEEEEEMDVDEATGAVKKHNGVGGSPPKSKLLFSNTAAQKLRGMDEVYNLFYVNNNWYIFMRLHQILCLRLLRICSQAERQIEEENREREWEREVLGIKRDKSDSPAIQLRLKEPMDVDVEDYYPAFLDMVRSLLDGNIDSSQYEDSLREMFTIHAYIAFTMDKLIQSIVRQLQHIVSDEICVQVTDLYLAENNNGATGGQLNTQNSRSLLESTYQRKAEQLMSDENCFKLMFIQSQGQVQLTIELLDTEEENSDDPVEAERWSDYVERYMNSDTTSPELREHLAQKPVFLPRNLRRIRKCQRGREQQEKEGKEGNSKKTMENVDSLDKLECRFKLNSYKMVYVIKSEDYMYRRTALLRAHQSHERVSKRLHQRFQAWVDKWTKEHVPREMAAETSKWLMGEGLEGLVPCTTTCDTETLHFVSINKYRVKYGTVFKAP

[6] = target: T3, Paired amphipathic helix protein Sin3a (Homo sapiens); test: Induction of SIN3A degradation in human HCT-116 cells assessed as reduction in SIN3A abundance by measuring remaining activity at 2.5 uM measured after 24 hrs by Western blot analysis (reference value: 100%); method in brief: as §1
[7] = target: Lysine-specific histone demethylase 1A (Homo sapiens) (UniProt O60341); test: Induction of LSD1 degradation in human HCT-116 cells assessed as reduction in LSD1 abundance by measuring remaining activity at 10 uM measured after 24 hrs by Western blot analysis (reference value: 100%); method in brief: as §1
[8] = target: T2, E3 ubiquitin-protein ligase Mdm2/Histone deacetylase 3 (Homo sapiens); test: PROTAC activity at MDM2/HDAC3 in human HCT-116 cells assessed as reduction in HDAC3 abundance by measuring remaining activity at 5 uM measured after 24 hrs by Western blot analysis
Method in brief: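 HCT116 cells in DMEM with 10% FBS and glutamine/penicillin/streptomycin at 37 °C, 5% CO2. Seeded 4 × 10^5 cells/well, after 24 h treated 24 h with DMSO or compound in fresh medium. Lysed in Tris-HCl/NaCl/NP-40/Triton X-100 buffer with protease inhibitor, Bradford-quantified, 30 μg protein per lane. Quantitative Western blot with specific HDAC1/2/3 antibodies, IRDye secondaries, infrared imaging, versus DMSO. n = 2 replicates.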

[9] = target: Lysine-specific histone demethylase 1A (Homo sapiens) (UniProt O60341); test: Induction of LSD1 degradation in human HCT-116 cells assessed as reduction in LSD1 abundance by measuring remaining activity at 2.5 uM measured after 24 hrs by Western blot analysis (reference value: 100%); method in brief: as §1
[10] = target: T3, Paired amphipathic helix protein Sin3a (Homo sapiens); test: Induction of SIN3A degradation in human HCT-116 cells assessed as reduction in SIN3A abundance by measuring remaining activity at 1 uM measured after 24 hrs by Western blot analysis (reference value: 100%); method in brief: as §1
[11] = target: T3, Paired amphipathic helix protein Sin3a (Homo sapiens); test: Induction of SIN3A degradation in human HCT-116 cells assessed as reduction in SIN3A abundance by measuring remaining activity at 5 uM measured after 24 hrs by Western blot analysis (reference value: 100%); method in brief: as §1
[12] = target: T1, E3 ubiquitin-protein ligase Mdm2/Histone deacetylase 2 (Homo sapiens); test: PROTAC activity at MDM2/HDAC2 in human HCT-116 cells assessed as decrease in HDAC2 abundance by measuring remaining activity at 2.5 uM measured after 24 hrs by Western blot analysis (reference value: 100%); method in brief: as §1
[13] = target: T1, E3 ubiquitin-protein ligase Mdm2/Histone deacetylase 2 (Homo sapiens); test: PROTAC activity at MDM2/HDAC2 in human HCT-116 cells assessed as decrease in HDAC2 abundance by measuring remaining activity at 0.025 uM measured after 24 hrs by Western blot analysis (reference value: 100%); method in brief: as §1

Activity [1]: 104%
Activity [2]: 92%
Activity [3]: 69%
Activity [4]: 100%
Activity [5]: 99%
Activity [6]: 57%
Activity [7]: 65%
Activity [8]: 105%
Activity [9]: 73%
Activity [10]: 70%
Activity [11]: 53%
Activity [12]: 72%
Activity [13]: 96%
SMILES: COc1cc(C(=O)NCCOCCOCCOCCOCCC(=O)Nc2ccc(C(=O)Nc3ccccc3N)cc2)ccc1NC(=O)[C@@H]1N[C@@H](CC(C)(C)C)[C@](C#N)(c2ccc(Cl)cc2F)[C@H]1c1cccc(Cl)c1F

Source: ChEMBL document CHEMBL5357024, “MDM2 Antagonist Idasanutlin Reduces HDAC1/2 Abundance and Corepressor Partners but Not HDAC3” (ACS Med Chem Lett, 2024)
